Assay results reported in ChEMBL document CHEMBL3525985, “Regiospecificity and stereospecificity of human UDP-glucuronosyltransferases in the glucuronidation of estriol, 16-epiestriol, 17-epiestriol, and 13-epiestradiol” (Drug Metab Dispos, 2013).
Values belong to the molecule of their own block, whether it stands above or below them.

Columns and labels:
Type in all cases: ADME
[1] = biological target: T1, UDP-glucuronosyltransferase 1A3 (Homo sapiens, UniProt P35503); test: Drug metabolism assessed as recombinant human C-terminal His-tagged UGT1A3-mediated 17-epiestriol-3-glucuronide formation at 200 uM after 15 to 60 mins by HPLC analysis in presence of UDPGA; conditions: recombinant enzyme
T1 sequence (P35503 whole entry): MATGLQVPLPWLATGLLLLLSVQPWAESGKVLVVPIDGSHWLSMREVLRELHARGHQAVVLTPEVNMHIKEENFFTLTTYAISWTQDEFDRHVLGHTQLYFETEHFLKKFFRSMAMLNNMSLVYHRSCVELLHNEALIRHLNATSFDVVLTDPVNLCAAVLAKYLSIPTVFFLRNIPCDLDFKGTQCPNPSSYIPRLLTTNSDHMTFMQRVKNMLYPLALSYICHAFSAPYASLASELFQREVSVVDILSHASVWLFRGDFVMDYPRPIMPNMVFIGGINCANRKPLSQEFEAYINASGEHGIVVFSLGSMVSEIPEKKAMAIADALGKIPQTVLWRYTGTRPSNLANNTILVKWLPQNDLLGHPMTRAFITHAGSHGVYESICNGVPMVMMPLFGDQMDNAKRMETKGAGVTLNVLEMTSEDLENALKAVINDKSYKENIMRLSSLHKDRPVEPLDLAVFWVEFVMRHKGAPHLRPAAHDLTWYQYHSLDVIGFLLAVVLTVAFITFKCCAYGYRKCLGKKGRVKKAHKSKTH
In short: (§1)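 Screening at a single substrate concentration of 200 μM, in triplicate. The reaction used 5 or 50 µg of UGT-enriched insect cell membranes in 50 mM phosphate pH 7.4 with 10 mM MgCl₂ and 5 mM UDPGA, 10% final DMSO. Incubation was 15–60 min at 37°C. Perchloric acid stopped the reaction and supernatants were analysed by HPLC. Controls lacked UDPGA. Rates were normalized to relative UGT expression level.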

[2] = biological target: T2, UDP-glucuronosyltransferase 1A10 (Homo sapiens, UniProt Q9HAW8); test: Drug metabolism assessed as human UGT1A10-mediated 13-epiestradiol-3-glucuronide formation at 200 uM after 15 to 60 mins by HPLC analysis in presence of UDPGA; conditions: recombinant enzyme; in short: as §1
T2 sequence (Q9HAW8 whole entry): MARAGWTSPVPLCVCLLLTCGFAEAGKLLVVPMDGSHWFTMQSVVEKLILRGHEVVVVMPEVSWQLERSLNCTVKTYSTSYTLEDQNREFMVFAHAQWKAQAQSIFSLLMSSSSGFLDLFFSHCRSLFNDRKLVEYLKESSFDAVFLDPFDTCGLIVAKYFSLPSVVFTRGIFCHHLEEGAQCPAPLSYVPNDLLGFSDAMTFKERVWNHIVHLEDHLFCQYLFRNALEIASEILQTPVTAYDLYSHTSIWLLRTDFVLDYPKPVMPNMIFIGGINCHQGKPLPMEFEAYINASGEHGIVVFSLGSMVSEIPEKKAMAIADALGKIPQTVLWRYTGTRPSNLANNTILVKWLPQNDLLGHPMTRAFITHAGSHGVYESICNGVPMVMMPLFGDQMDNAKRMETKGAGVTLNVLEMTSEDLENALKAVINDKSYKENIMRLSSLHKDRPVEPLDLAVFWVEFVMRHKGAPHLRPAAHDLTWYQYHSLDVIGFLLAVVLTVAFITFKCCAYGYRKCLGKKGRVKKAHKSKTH

[3] = biological target: T3, UDP-glucuronosyltransferase 2B7 (Homo sapiens, UniProt P16662); test: Drug metabolism assessed as recombinant human C-terminal His-tagged UGT2B7-mediated 16-epiestriol-16-glucuronide formation at 5 mg after 5 hrs by NMR spectroscopic analysis in presence of UDPGA
T3 sequence (P16662 whole entry): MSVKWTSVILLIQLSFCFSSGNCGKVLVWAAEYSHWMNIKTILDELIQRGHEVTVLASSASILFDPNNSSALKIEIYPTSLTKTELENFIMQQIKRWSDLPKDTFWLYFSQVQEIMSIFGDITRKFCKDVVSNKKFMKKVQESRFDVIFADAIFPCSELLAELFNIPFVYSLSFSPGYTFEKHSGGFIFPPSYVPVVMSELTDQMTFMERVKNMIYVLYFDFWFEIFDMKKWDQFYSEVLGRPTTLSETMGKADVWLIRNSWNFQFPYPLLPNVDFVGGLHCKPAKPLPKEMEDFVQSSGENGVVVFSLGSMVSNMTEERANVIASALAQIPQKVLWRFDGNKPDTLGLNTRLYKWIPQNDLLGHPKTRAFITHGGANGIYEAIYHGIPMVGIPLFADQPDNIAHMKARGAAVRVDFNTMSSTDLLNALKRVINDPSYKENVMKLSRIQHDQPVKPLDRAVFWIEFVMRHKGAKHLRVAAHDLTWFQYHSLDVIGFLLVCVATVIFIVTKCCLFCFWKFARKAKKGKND

[4] = biological target: T4, UDP-glucuronosyltransferase 2B17 (Homo sapiens, UniProt O75795); test: Drug metabolism assessed as recombinant human C-terminal His-tagged UGT2B17-mediated estradiol-17-glucuronide formation at 200 uM after 15 to 60 mins by HPLC analysis in presence of UDPGA; conditions: recombinant enzyme; in short: as §1
T4 sequence (O75795 whole entry): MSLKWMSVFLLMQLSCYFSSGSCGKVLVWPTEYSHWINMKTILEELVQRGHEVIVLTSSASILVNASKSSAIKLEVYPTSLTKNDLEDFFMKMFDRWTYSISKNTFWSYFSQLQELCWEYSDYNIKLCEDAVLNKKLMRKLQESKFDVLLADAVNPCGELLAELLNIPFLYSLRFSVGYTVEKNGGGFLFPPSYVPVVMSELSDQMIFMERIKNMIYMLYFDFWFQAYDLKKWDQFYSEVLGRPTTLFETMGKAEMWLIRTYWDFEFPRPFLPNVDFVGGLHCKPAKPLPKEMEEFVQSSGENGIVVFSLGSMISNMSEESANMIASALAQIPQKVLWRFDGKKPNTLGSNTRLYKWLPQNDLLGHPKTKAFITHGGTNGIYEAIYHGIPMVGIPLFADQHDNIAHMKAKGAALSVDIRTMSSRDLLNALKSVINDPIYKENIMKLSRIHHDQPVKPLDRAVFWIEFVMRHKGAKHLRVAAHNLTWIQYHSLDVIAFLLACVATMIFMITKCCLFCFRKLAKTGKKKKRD

Liver microsome = test: Drug metabolism in human liver microsomes assessed as estriol-16-glucuronide formation after 15 to 60 mins by Michaelis-Menten equation analysis in presence of UDPGA
In short: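 Pooled human liver microsomes (30 donors), 0.5 or 10 µg, with alamethicin at 5% of total protein. Incubated with 50 mM phosphate pH 7.4, 10 mM MgCl₂, 5 mM UDPGA and 10% DMSO for 15–60 min at 37°C. Each glucuronide regioisomer quantified by HPLC, in triplicate, with substrate consumption at or below 10%.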

- Drug metabolism [1]: metabolite_detected
Structure (SMILES): C[C@]12CC[C@@H]3c4ccc(O)cc4CC[C@H]3[C@@H]1C[C@@H](O)[C@H]2O

- Drug metabolism [2]: metabolite_detected
Structure (SMILES): C[C@@]12CC[C@@H]3c4ccc(O)cc4CC[C@H]3[C@@H]1CC[C@@H]2O

- Drug metabolism [3]: metabolite_detected
Structure (SMILES): C[C@]12CC[C@@H]3c4ccc(O)cc4CC[C@H]3[C@@H]1C[C@H](O)[C@@H]2O [EPIESTRIOL]

- Drug metabolism [4]: metabolite_detected
Structure (SMILES): C[C@]12CC[C@@H]3c4ccc(O)cc4CC[C@H]3[C@@H]1CC[C@@H]2O [ESTRADIOL]

- Km (Liver microsome): 13 µM
- Vmax (Liver microsome): 4347 pmol/min/mg
Structure (SMILES): C[C@]12CC[C@@H]3c4ccc(O)cc4CC[C@H]3[C@@H]1C[C@@H](O)[C@@H]2O [ESTRIOL]
